For data set [1], the target named is T1, MAP kinase-interacting serine/threonine-protein kinase 2 (Homo sapiens, UniProt Q9HBH9). The experiment in a line: Inhibition of MNK2 (unknown origin) at 10 uM using S3 as substrate measured after 60 mins by HTRF assay relative to control. The method, boiled down: (§1)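 HTRF Ser/Thr KinEASE format. Mnk1 or Mnk2 enzyme (0.99 ng) incubated with compound for 60 min at room temperature with 1 μM substrate S3, 392 μM ATP, 10 mM MgCl₂ and 1 mM DTT in KinEASE enzymatic buffer. Stopped with SA-XL665 and STK antibody detection reagents; 615/665 nm signal ratio read. Single-concentration values are duplicate means; IC50 taken from inhibition curves.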
Target sequence in this assay (Q9HBH9 whole entry, looked up): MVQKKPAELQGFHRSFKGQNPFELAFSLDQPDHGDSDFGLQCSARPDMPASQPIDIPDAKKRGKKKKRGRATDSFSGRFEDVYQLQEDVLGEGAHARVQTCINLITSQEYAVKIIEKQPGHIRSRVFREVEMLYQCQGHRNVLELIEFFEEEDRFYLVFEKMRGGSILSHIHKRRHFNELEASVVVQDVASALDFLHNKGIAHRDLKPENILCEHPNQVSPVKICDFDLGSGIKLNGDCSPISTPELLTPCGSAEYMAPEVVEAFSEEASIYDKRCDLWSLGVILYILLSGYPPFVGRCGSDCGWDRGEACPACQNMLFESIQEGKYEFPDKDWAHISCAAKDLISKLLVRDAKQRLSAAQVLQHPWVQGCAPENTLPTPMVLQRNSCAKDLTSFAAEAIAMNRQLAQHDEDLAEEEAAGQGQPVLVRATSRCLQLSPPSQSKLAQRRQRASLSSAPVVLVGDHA

In data set [2] the target is T1, MAP kinase-interacting serine/threonine-protein kinase 2. The experiment in a line: Inhibition of MNK2 (unknown origin) at 1 uM using S3 as substrate measured after 60 mins by HTRF assay relative to control. The method, boiled down: as §1
On the technique in general: In TR-FRET formats the signal depends on donor and acceptor labels being close together.
Target sequence in this assay (Q9HBH9 whole entry, looked up): as above

The target in data set [3] is MAP kinase-interacting serine/threonine-protein kinase 1 (Homo sapiens) (UniProt Q9BUB5). The experiment in a line: Inhibition of MNK1 (unknown origin) at 10 uM using S3 as substrate measured after 60 mins by HTRF assay relative to control. The essentials: as §1
MAP kinase-interacting serine/threonine-protein kinase 1 (Homo sapiens), sequence (Q9BUB5 whole entry, looked up): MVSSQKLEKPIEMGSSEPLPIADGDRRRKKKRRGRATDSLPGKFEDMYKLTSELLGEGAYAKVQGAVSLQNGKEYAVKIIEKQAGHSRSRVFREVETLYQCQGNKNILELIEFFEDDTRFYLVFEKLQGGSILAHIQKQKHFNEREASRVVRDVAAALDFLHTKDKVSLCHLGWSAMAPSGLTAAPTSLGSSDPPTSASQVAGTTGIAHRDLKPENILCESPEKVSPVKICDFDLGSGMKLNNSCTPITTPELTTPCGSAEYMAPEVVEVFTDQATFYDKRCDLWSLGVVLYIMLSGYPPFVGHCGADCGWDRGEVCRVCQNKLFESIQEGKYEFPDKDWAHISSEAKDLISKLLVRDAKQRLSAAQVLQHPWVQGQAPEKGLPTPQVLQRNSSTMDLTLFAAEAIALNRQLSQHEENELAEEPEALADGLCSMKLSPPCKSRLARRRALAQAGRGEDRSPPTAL
Data set [4] has the same target. The experiment in a line: Inhibition of MNK1 (unknown origin) at 1 uM using S3 as substrate measured after 60 mins by HTRF assay relative to control. The method, boiled down: as §1
The target is the same in data set [5]. The experiment in a line: Inhibition of MNK1 (unknown origin) at 0.1 uM using S3 as substrate measured after 60 mins by HTRF assay relative to control. The essentials: as §1
In data set [6] the target is T1, MAP kinase-interacting serine/threonine-protein kinase 2. The experiment in a line: Inhibition of MNK2 (unknown origin) using S3 as substrate measured after 60 mins by HTRF assay.
Target sequence in this assay (Q9HBH9 whole entry): as the sequence (Q9HBH9 whole entry, looked up) above
The subject of data set [7] is THP-1. The experiment in a line: Antiproliferative activity against human THP1 cells after 96 hrs by MTT assay. It counts as functional, cell-based. The note with it: THP-1, 96 h. The method, boiled down:
(§2)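 Cells seeded at 2,000 per well and grown 24 h at 37 °C in 5% CO₂. Compound added over a concentration range in triplicate wells, then incubated 96 h. MTT (2 mg/mL) added for 4 h, formazan taken up in DMSO, absorbance read at 570 nm. Inhibition calculated against untreated control. IC50 is the concentration giving half inhibition; mean of three independent experiments.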
A general note: Formazan colour is commonly taken as a measure of viable cells.

Data set [8] deals with MOLM-13. The experiment in a line: Antiproliferative activity against human MOLM13 cells after 96 hrs by MTT assay. The class given is functional, cell-based. The settings on record: MOLM-13, 96 h. The method, boiled down:
as §2

Data set [9] deals with HCT-116. The experiment in a line: Antiproliferative activity against human HCT116 cells after 96 hrs by MTT assay. The class given is functional, cell-based. The note with it: HCT-116, 96 h. The essentials: as §2
In data set [10] the target is MAP kinase-interacting serine/threonine-protein kinase 1/2 (Homo sapiens) (UniProt Q9HBH9+Q9BUB5). The experiment in a line: Inhibition of MNK1/MNK2 in human HCT116 cells assessed as reduction in eIF4E phosphorylation at Ser209 residue after 24 hrs by Western blot analysis. The class given is cell-based. The essentials:
(§3)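 HCT-116 cells exposed to compound at several concentrations in 0.5% DMSO, or DMSO alone, for 24 h. Cells were rinsed in ice-cold PBS and lysed in RIPA buffer (pH 8.0), 50 µg protein loaded. Run on 8% or 12% SDS-PAGE, transferred to nitrocellulose and checked for loading by Ponceau S. Blocked in 5% milk, probed overnight at 4°C for eIF4E, p-eIF4E and GAPDH, detected by ECL.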
(Immunoblotting shows a protein as a band on a membrane.)

Data set [11] deals with HCT-116. The experiment in a line: Effect on eIF4E levels in human HCT116 cells at 1 to 4 times IC50 after 24 hrs by Western blot analysis. The class given is ADME, cell-based. The note with it: hct-116, 24 h. The essentials: as §3

This is an account of results in ChEMBL document CHEMBL4229533, “Design and synthesis of novel 6-hydroxy-4-methoxy-3-methylbenzofuran-7-carboxamide derivatives as potent Mnks inhibitors by fragment-based drug design” (Bioorg Med Chem, 2018).

In general, inhibition refers to the share of the control response that was lost under treatment. A word on the IC50: it is the concentration needed to halve the response being measured. The low end stands for greater potency, the high end for weaker potency.

Each structure is given as a SMILES string.

In the case of `COc1cc(OC)c2c(C)c(C(=O)NC3CCN(Cc4cccc(C(F)(F)F)c4)CC3)oc2c1C(N)=O`, the figures for the inhibition in data set [1] and in data set [2] were 29% and 2%, respectively.
For `COc1cc(O)c(C(N)=O)c2oc(C(=O)Nc3ccc(F)c(C(F)(F)F)c3)c(C)c12` the same measures were 35% and 18%.
On to `COc1cc(O)c(C(N)=O)c2oc(C(=O)Nc3ccc(C)c(C(F)(F)F)c3)c(C)c12`, for which the inhibition in data set [1] is 57%; in [2] it was 75%; in data set [3] it was 23%; in [4], 23%; in data set [5], 12%. In addition, the half-inhibitory concentration (IC50) in data set [6] was 3.55 µM; in data set [7], above 50 µM.
As for `COc1cc(O)c(C(N)=O)c2occ(C)c12`, the IC50 in data set [8] is 24.8 µM; in [6], 0.749 µM; in data set [7] it was 32.4 µM; in data set [9] it was 26.1 µM. The inhibition amounted to 77% in data set [1]; 43% in data set [2]; 39% in [3]; 49% in data set [4]; 34% in data set [5].
On to `COc1cc(O)c(C(N)=O)c2oc(C(=O)NCC3CCN(Cc4ccc(F)cc4)CC3)c(C)c12`, for which the values for the inhibition in [1] and in data set [2] were 41% and 32%, respectively.
Regarding `COc1cc(O)c(C(N)=O)c2oc(C(=O)Nc3ccccc3)c(C)c12`, the inhibition in [1] and in [2] was 0% each time.
For `COc1cc(O)c(C(N)=O)c2oc(C(=O)NC3CCN(Cc4cccc(C(F)(F)F)c4)CC3)c(C)c12`, the IC50 came to 3.15 µM in data set [8], 0.273 µM in [6], 6.3 µM in data set [7] and 2.77 µM in data set [9]. Moreover, the inhibition was 90% in data set [1]; 85% in [2]; 59% in [3]; 41% in data set [4]; 20% in data set [5]; “Dose-dependent effect” in data set [10]. The Activity result in data set [11] is reported as “Non-Toxic”.
`COc1cc(O)c(C(N)=O)c2oc(C(=O)N3CCCCC3)c(C)c12`: the inhibition in data set [1] is 23%; in [2], 19%.
For `COc1cc(O)c(C(N)=O)c2oc(C(=O)NC3CCN(Cc4ccc(Cl)cc4Cl)CC3)c(C)c12` the same measures were 0% and 0%.
As for `Nc1ncnc2[nH]nc(Nc3ccc(F)cc3)c12`, the 50% inhibitory concentration (IC50) came to 8.24 µM in [8], 11.7 µM in data set [7] and 10.2 µM in [9].
Turning to `Cc1c(C(=O)NC2CCN(Cc3cccc(C(F)(F)F)c3)CC2)oc2cc(O)ccc12`, the values for the inhibition in [1] and in data set [2] were 28% and 0%, respectively.
With `COc1cc(O)c(C(N)=O)c2oc(C(=O)NCC3CCN(Cc4ccc(Cl)c(Cl)c4)CC3)c(C)c12`, the figures for the inhibition in [1] and in [2] were 38% and 21%, respectively.
For `COc1cc(O)c(C(N)=O)c2oc(C(=O)NC3CCN(Cc4cccc(Cl)c4Cl)CC3)c(C)c12`, the figures for the inhibition in [1] and in [2] were 21% and 18%, respectively.
For `COc1cc(O)c(C(N)=O)c2oc(C(=O)NCc3cccc(F)c3)c(C)c12` the same measures were 23% and 11%.
Regarding `COc1cc(O)c(C(N)=O)c2oc(C(=O)NC3CCN(Cc4c(Cl)cccc4Cl)CC3)c(C)c12`, the inhibition in [1] is 27%; in [2] it was 1%.
For `COc1cc(O)c(C(N)=O)c2oc(C(=O)N3CCN(c4cccc(C(F)(F)F)c4)CC3)c(C)c12`, the inhibition in data set [1] was 61%; in data set [2], 28%.
As to `CNC(=O)c1oc2c(C(N)=O)c(O)cc(OC)c2c1C`, the inhibition is 73% in data set [1]; 66% in data set [2]; 39% in data set [3]; 26% in [4]; 11% in data set [5]. Besides, the IC50 in data set [6] was 1.45 µM; in data set [7], above 50 µM.
Consider `CCOC(=O)c1oc2c(C(N)=O)c(O)cc(OC)c2c1C`, for which the inhibition was determined as 41% in data set [1] and 21% in data set [2].
For `COc1cc(O)c(C(N)=O)c2oc(C(=O)NCCN(C)C)c(C)c12` the same measures were 24% and 19%.
As for `COc1cc(O)c(C(N)=O)c2oc(C(=O)NC3CCN(Cc4ccncc4)CC3)c(C)c12`, the inhibition in [1] was determined as 32%; in [2], 15%.
With `COc1cc(O)c(C(N)=O)c2oc(C(=O)NC3CCN(Cc4cc(Cl)ncn4)CC3)c(C)c12`, the inhibition in data set [1] turned out to be 11%; in data set [2], 0%.
Regarding `COc1cc(O)c(C(N)=O)c2oc(C(=O)NC3CCN(Cc4ccc(C)cc4)CC3)c(C)c12`, the results for the inhibition in [1] and in data set [2] were 40% and 27%, respectively.
For `COc1cc(O)c(C(N)=O)c2oc(C(=O)NC3CCCCC3)c(C)c12` the same measures were 28% and 20%.
For `Cc1c(C(=O)NC2CCN(Cc3cccc(C(F)(F)F)c3)CC2)oc2c(C(N)=O)c(O)cc(O)c12` the same measures were 34% and 1%.
Consider `COc1cc(O)c(C(N)=O)c2oc(C(=O)N(C)C)c(C)c12`, for which the inhibition was 45% in [1] and 24% in data set [2].
For `COc1ccc2c(C)c(C(=O)NC3CCN(Cc4cccc(C(F)(F)F)c4)CC3)oc2c1` the same measures were 27% and 0%.
Taken in the same sequence, the figures for `COc1cc(OC)c2c(C)c(C(=O)NC3CCN(Cc4cccc(C(F)(F)F)c4)CC3)oc2c1` were 35% and 6%.
Taken in the same sequence, the figures for `COc1cc(O)c(C(N)=O)c2oc(C(=O)N(C)Cc3ccccc3)c(C)c12` were 0% and 0%.
Regarding `COc1cc(O)c(C(N)=O)c2oc(C(=O)NC3CCCC3)c(C)c12`, the inhibition in data set [1] amounted to 22%; in data set [2] it was 6%.
For `COc1cc(O)c(C(N)=O)c2oc(C(=O)NCC3CCN(C(=O)c4ccc(F)cc4)CC3)c(C)c12` the same measures were 23% and 16%.
In the case of `COc1cc(O)c(C(N)=O)c2oc(C(=O)NC3CCN(Cc4ccc(Cl)cc4)CC3)c(C)c12`, the inhibition came out at 45% in [1] and 29% in data set [2].
Taken in the same sequence, the figures for `COc1cc(O)c(C(N)=O)c2oc(C(=O)N3CCN(c4ccccc4)CC3)c(C)c12` were 15% and 8%.
In the case of `COc1cc(O)c(C(N)=O)c2oc(C(=O)NCC3CCN(Cc4cccc(C(F)(F)F)c4)CC3)c(C)c12`, the inhibition in [1] is 49%; in data set [2], 23%.
For `COc1cc(O)c(C(N)=O)c2oc(C(=O)NC3CCN(Cc4ccc(C(F)(F)F)cc4)CC3)c(C)c12` the same measures were 43% and 24%.
Consider `CCN1CCN(C(=O)c2oc3c(C(N)=O)c(O)cc(OC)c3c2C)CC1`, for which the half-maximal inhibitory concentration (IC50) in data set [8] was 13.5 µM; in data set [6] it was 1.16 µM; in [7], 18.8 µM; in [9] it was 15.7 µM. Further, the inhibition in data set [1] worked out at 79%; in data set [2] it was 36%; in [3], 30%; in data set [4] it was 7%; in data set [5], 3%.
As to `COc1cc(O)c(C(N)=O)c2oc(C(=O)NC3CCN(Cc4ccccc4F)CC3)c(C)c12`, the inhibition in [1] is 31%; in data set [2] it was 29%.
With `COc1cc(O)c(C(N)=O)c2oc(C(=O)NC3CCN(C(=O)c4ccc(C(F)(F)F)cc4)CC3)c(C)c12`, the values for the inhibition in data set [1] and in data set [2] were 29% and 26%, respectively.
Taken in the same sequence, the figures for `COc1cc(O)c(C(N)=O)c2oc(C(=O)N3CCN(c4ccc(F)cc4)CC3)c(C)c12` were 10% and 5%.
For `COc1cc(O)c(C(N)=O)c2oc(C(=O)NC3CCN(Cc4ccc(F)cc4)CC3)c(C)c12` the same measures were 15% and 8%.
Consider `COc1cc(O)c(C(N)=O)c2oc(C(=O)N3CCOCC3)c(C)c12`, for which the inhibition in data set [1] was 24%; in data set [2], 12%.
Regarding `COc1cc(O)c(C(N)=O)c2oc(C(=O)NCc3ccccc3)c(C)c12`, the inhibition stood at 28% in data set [1] and 24% in data set [2].
